Among the data in ChEMBL document CHEMBL1134458, “Synthesis and structure-activity relationships of cetiedil analogues as blockers of the Ca(2+)-activated K+ permeability of erythrocytes” (J Med Chem, 2001) are logP and IC50 values, retold here.

As a reminder, the logP is the decadic logarithm of the partition coefficient of the neutral form, usually between octanol and water. As a reminder, the IC50 is the midpoint of a concentration-inhibition curve.

Structures are written as SMILES.

Data set [1] is described as follows: (§1) Partition coefficient (logP). The data set is classed as physicochemical. The note with it: octanol/water. The gist of the method:
(§2)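 Calculated, not measured, for the free base by summing Mannhold/Rekker revised hydrophobic fragmental constants.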

The species named for data set [2] is Oryctolagus cuniculus. Put plainly: Inhibition of K+ loss from rabbit blood cells treated with [Ca2+] ionophore A-23187. Type of data set: functional. In a few lines: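 Rabbit red cells were stored at 4 °C for up to 4 days, then suspended at ~1% hematocrit in low-K⁺ saline (0.1 mM KCl, 1 mM CaCl₂, inosine, Tris, pH 7.4) at 37 °C. They were preincubated 40–60 min with compound from DMSO stock (120 min for one; 3 min for highly lipophilic ones). A23187 2 μM was added, and K⁺ loss was read by K⁺ electrode over 3 min. Total K⁺ came from digitonin lysis, and loss was expressed as % of control.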

The species named for data set [3] is Oryctolagus cuniculus. Put plainly: Concentration required to cause 50% inhibition of K+ loss from rabbit blood cells treated with [Ca2+] ionophore A-23187. Type of data set: functional. In a few lines: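 Rabbit red cells were stored at 4 °C for up to 4 days, then suspended at ~1% hematocrit in low-K⁺ saline (0.1 mM KCl, 1 mM CaCl₂, inosine, Tris, pH 7.4) at 37 °C. They were preincubated 40–60 min with compound from DMSO stock (120 min for one; 3 min for highly lipophilic ones). A23187 2 μM was added, and K⁺ loss was read by K⁺ electrode over 3 min. Total K⁺ came from digitonin lysis, and loss was expressed as % of control. Assays were run ≥3 times, and IC50 was fitted by Hill equation (common nH, 100% maximum).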

Data set [4] in a line: as §1. The data set is classed as physicochemical. The note with it: octanol/water. The gist of the method: as §2
The source holds these as a separate data set.

For the compound `O=C(OCCN1CCCCCC1)C1(Cc2ccc([N+](=O)[O-])cc2)c2ccccc2-c2ccccc21`, the figures for the logP in data set [1] and in data set [1] (read-out: logP) were 6.92 and 7.44, respectively. In data set [2], the concentration for half-maximal inhibition (IC50) worked out at 4.6 µM.
For `O=C(OCCN1CCCCCC1)C1(Cc2ccccc2)c2ccccc2-c2ccccc21`, the log partition coefficient (logP) in data set [1] turned out to be 7.18; in data set [1] (read-out: logP), 7.68. The compound further registered a concentration for half-maximal inhibition (IC50) in data set [2] of 4 µM.
For the compound `O=C(OCCN1CCCCCC1)C1(Cc2ccc(Cl)cc2)c2ccccc2-c2ccccc21`, the figures for the logP in data set [1] and in data set [1] (read-out: logP) were 7.89 and 8.41, respectively. Further, in data set [2], inhibition was half-maximal at 2.9 µM (IC50).
Turning to `O=C(OCCN1CCCCCC1)C1(Cc2ccc(F)cc2)c2ccccc2-c2ccccc21`, the lipophilicity (logP) in data set [1] was determined as 7.32; in data set [1] (read-out: logP) it was 7.92.
Turning to `O=C(Cc1ccsc1)OCCN1CCCCCC1`, the results for the logP in data set [1] and in data set [1] (read-out: logP) were 3.55 and 3.45, respectively. In data set [2], half-maximal inhibition (IC50) required 142 µM.
Regarding `O=C(OCCN1CCCCCC1)C(C1CCCCC1)C1CCCCC1`, the logP is 6.86 in data set [1] and 8.33 in data set [1] (read-out: logP). Also, in data set [2], the half-inhibitory concentration (IC50) stood at 14 µM.
Take `O=C(OCCCN1CCCCCC1)C(c1ccccc1)(c1ccccc1)c1ccccc1`: the figures for the logP in data set [1] (read-out: logP) and in data set [4] were 7.65 and 6.4, respectively. The IC50 in data set [3] turned out to be 9.2 µM.
For the compound `O=C(OCCN1CCCCCC1)C(c1ccccc1)(c1ccccc1)c1ccccc1`, the logP in data set [1] (read-out: logP) came to 7.14; in data set [4], 6.69. The IC50 in data set [3] was 8.2 µM.
For `O=C(OCCN1CCCCCC1)c1c2ccccc2cc2ccccc12`, the log partition coefficient (logP) in data set [1] (read-out: logP) came to 6.45; in data set [4], 6.36. This compound had an IC50 in data set [3] of 28 µM.
Take `O=C(OCCN1CCCCCC1)c1cccc2ccccc12`: the logP in data set [1] came out at 5.18; in data set [1] (read-out: logP) it was 5.16. In addition, the IC50 in data set [2] was determined as 222 µM.
With `O=C(OCCN1CCCCCC1)C12C[C@H]3C[C@@H](C1)C[C@@H](C2)C3`, the lipophilicity (logP) in data set [1] was determined as 4.38; in data set [1] (read-out: logP) it was 5.6. Besides, in data set [2], the midpoint of inhibition, the IC50, lay at 178 µM.
Take `O=C(OCCN1CCCCCC1)c1ccc2ccccc2c1`: the logP was determined as 5.18 in data set [1] and 5.16 in data set [1] (read-out: logP). Further, 285 µM corresponded to half-maximal inhibition in data set [2] (IC50).
Regarding `O=C(OCCN1CCCCCC1)C(c1ccccc1)C1CCCCC1` (stereo unspecified), the results for the logP in data set [1] and in data set [1] (read-out: logP) were 5.93 and 6.88, respectively. This compound also had an IC50 in data set [2] of 18 µM.
`O=C(CC1CCCCC1)OCCN1CCCCCC1`: the logP in data set [1] worked out at 4.93; in data set [1] (read-out: logP), 5.18. The compound further showed an IC50 in data set [2] of 290 µM.
In the case of `O=C(OCCN1CCCCCC1)C(c1ccccc1)c1ccccc1`, the results for the logP in data set [1] and in data set [1] (read-out: logP) were 5.25 and 5.44, respectively. Also, half-maximal inhibition in data set [2] (IC50) was put at 164 µM.
On to `c1ccc(C(CCOCCN2CCCCCC2)(c2ccccc2)c2ccccc2)cc1`, for which the logP in data set [1] (read-out: logP) stood at 7.83; in data set [4] it was 7.35. The compound also had an IC50 in data set [3] of 5.5 µM.
On the same counts, the results for `O=C(CC(c1ccccc1)(c1ccccc1)c1ccccc1)OCCN1CCCCCC1` are 7.65, 7.11 and 9.3 µM.
Take `O=C(CC(c1ccccc1)c1ccccc1)OCCN1CCCCCC1`: the log partition coefficient (logP) in data set [1] was 5.67; in data set [1] (read-out: logP), 5.96. Further, in data set [2], the half-inhibitory concentration (IC50) worked out at 43 µM.
As to `O=C(OCCN1CCCCCC1)C(c1ccccc1)c1ccsc1` (stereo unspecified), the results for the logP in data set [1] and in data set [1] (read-out: logP) were 4.9 and 5.15, respectively. The compound further yielded a concentration for half-maximal inhibition (IC50) in data set [2] of 47 µM.
As for `O=C(OCCN1CCCCCC1)C(c1ccsc1)C1CCCCC1` (stereo unspecified), the values for the log partition coefficient (logP) in data set [1] and in data set [1] (read-out: logP) were 5.98 and 6.59, respectively. Also, the IC50 in data set [2] turned out to be 25 µM.
As to `COc1ccc(CC2(C(=O)OCCN3CCCCCC3)c3ccccc3-c3ccccc32)cc1`, the results for the lipophilicity (logP) in data set [1] and in data set [1] (read-out: logP) were 7.09 and 7.75, respectively. The same compound returned an IC50 in data set [2] of 2.8 µM.
Consider `C(#CCC1(Cc2ccccc2)c2ccccc2-c2ccccc21)CN1CCCCCC1`, for which the logP turned out to be 9.1 in data set [1] and 7.9 in data set [4]. The compound also gave a concentration for half-maximal inhibition (IC50) in data set [3] of 1.5 µM.
Consider `O=C(NCCN1CCCCCC1)C(c1ccsc1)C1CCCCC1` (stereo unspecified), for which the logP in data set [1] turned out to be 5.11; in data set [1] (read-out: logP), 5.15. In addition, in data set [2], inhibition was half-maximal at 75 µM (IC50).
On the same counts, the results for `O=C(OCCN1CCCCCC1)C1c2ccccc2-c2ccccc21` are 5.24, 5.47 and 42 µM.
